An excerpt weighted towards active compounds, which were near 2% of everything screened.
CASP6 VEID inh – blocks human caspase-6 cleavage activity. purified caspase-6, Z-VEID-R110 cleavage fluorescence. actives 0.53% (n = 350,000). AID 686996. P55212. inhibition, % at 12.5 µM;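 active means mean inhibition across replicates at least about 35%, with every replicate also reaching that limit, limit read from the data; inconclusive means only one of the two criteria met; inactive means neither criterion met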;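 further: 0% = median of neutral control wells and 100% = no fluorescence left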
Target sequence (P55212 24-179 limits assumed): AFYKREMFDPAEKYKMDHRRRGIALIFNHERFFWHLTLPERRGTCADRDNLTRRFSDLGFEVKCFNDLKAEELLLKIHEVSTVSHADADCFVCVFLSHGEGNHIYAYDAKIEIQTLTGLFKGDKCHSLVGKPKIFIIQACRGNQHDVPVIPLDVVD
Target sequence (P55212 194-293 limits assumed): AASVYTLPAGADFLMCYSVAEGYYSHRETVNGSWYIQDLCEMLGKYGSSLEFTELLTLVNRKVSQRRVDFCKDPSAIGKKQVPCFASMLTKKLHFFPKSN
FN deposit inh – fibronectin deposition inhibition; AH1F fibroblasts, Alexa488-fibronectin deposition fluorescence, overnight; inhibition, % at 12.6 µM; actives 0.086% (n = 350,000);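 active means mean inhibition across replicates of 30% or more, regardless of how many single replicates reach that level; inconclusive means mean under 30% yet at least half of replicates reach 30%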;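 further: positive control wells lacked labelled fibronectin entirely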
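Schedule: 1 h cell adhesion before compound, then overnight fibronectin incubation; test system: AH1F fibroblast monolayer depositing Alexa488-labelled fibronectin into matrix; quantity: 10000 AH1F cells per well; probe or stimulus: fluorescent fibronectin at 24 nM final; signal: fluorescence, ex 485 nm, em 525 nm; evaluation: percent inhibition as loss of matrix-bound fibronectin fluorescence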
DENV2 CPE – inhibitors of DENV2 cytopathic effect; CPE inhibition, % at 9.99 µM; DENV2-infected cells, cytopathic effect rescue, plate reader; actives 1.7% (n = 350,000); in the data active means CPE inhibition above about 20%, passing the limit was not always enough; inconclusive means no clear call, values can overlap the other calls; tested in BHK-21 cells;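 further: 0% = median of neutral control wells and 100% = median of positive control wells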
XiGFP reactiv – reactivates the inactive X chromosome in mouse fibroblasts. XiGFP mouse fibroblasts, % GFP-positive cells imaging, 3 d; cells co-treated with 5-aza-dC sensitizer; scaled so ellipticine positive control = 100%. activation, % at 7.58 µM. actives 0.055% (n = 360,000). AID 743238;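 active means mean normalized replicate activation at least 10% and every replicate at or above 10%; inconclusive means only one of the two criteria met; inactive means mean below 10% and not all replicates reach 10%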;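 further: 0% = median of on-plate neutral control wells and 100% = ellipticine 6 µM median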
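System: XiGFP fibroblasts, SV40-immortalized. Medium: DMEM plus 5-aza-dC sensitizer. Doses: single point. Timing: 3 d treatment, 15 min room-temperature fixation. Control set: ellipticine 6 µM.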
CaV13 FRET inh – Primary screen for inhibitors of IQ motif and Ca2+-dependent inactivation inhibitor domain binding in CACNA1D, Förster resonance energy transfer in living cells, … | inhibition, % at 12.3 µM | actives 0.098% (n = 340,000) | HEK cells, CFP/YFP FRET ICDI-IQ, plate reader, 10 min; percent FRET-ratio fall versus neutral wells;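 active means mean replicate inhibition of at least 30% and at least 1% of replicates passing that level; inconclusive means only one of the two criteria is met; inactive means neither criterion is met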;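 further: 0% = median of the neutral control wells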
* hit, by the source's call.

CO[C@@H]1CN(C)C(=O)c2ccc(NC(C)=O)cc2OC[C@@H](C)N(CC2CCCCC2)C[C@H]1C was read as FN deposit inh 0 and XiGFP reactiv 0.
Screening CC(C)NC(=O)Nc1ccc2c(c1)CC(=O)N([C@@H](C)CO)C[C@@H](C)[C@H](CN(C)S(=O)(=O)c1ccc(F)cc1)O2 returned CASP6 VEID inh 2, DENV2 CPE 45* and XiGFP reactiv 0.
Screening CNC[C@@H]1Oc2ccc(NC(=O)Nc3cccc4ccccc34)cc2CC(=O)N([C@@H](C)CO)C[C@H]1C returned CASP6 VEID inh -1, FN deposit inh -8, DENV2 CPE 5 and XiGFP reactiv -1.
`COc1ccc(S(=O)(=O)Nc2cccc3ccc(O)cc23)cc1` gave CASP6 VEID inh 5, FN deposit inh 10, DENV2 CPE 0, XiGFP reactiv 0 and CaV13 FRET inh -5.
`O=c1cc(-c2ccccc2)[nH]c2ccc(F)cc12` gave CASP6 VEID inh -3, FN deposit inh -4, DENV2 CPE -8, XiGFP reactiv 4 and CaV13 FRET inh -6.
Screening O=C(/C=C/c1ccccc1)NCCc1ccc2c(c1)OCCO2 returned CASP6 VEID inh -2, FN deposit inh 4, DENV2 CPE 59*, XiGFP reactiv 0 and CaV13 FRET inh -5.
For O=C(C[C@H]1C[C@@H]2c3cc(NS(=O)(=O)c4ccc(F)cc4)ccc3O[C@@H]2[C@H](CO)O1)NCc1cc(F)ccc1F the results were CASP6 VEID inh -2, FN deposit inh 7, DENV2 CPE -2 and XiGFP reactiv 0.
C[C@@H]1CN([C@H](C)CO)C(=O)c2cccc(NC(=O)Nc3ccc(C(F)(F)F)cc3)c2O[C@@H]1CN(C)C(=O)Nc1ccc2c(c1)OCO2 was read as DENV2 CPE 41* and XiGFP reactiv 0.
CN(C)C(=O)c1ccc(-c2ccccc2[C@@H]2[C@@H](CO)N(C(=O)C3CCCCC3)[C@H]2C#N)cc1 was read as CASP6 VEID inh -1, FN deposit inh 0, DENV2 CPE 29* and XiGFP reactiv 0.
COc1ccc2c3c(n(C)c2c1)[C@H](CO)N(C(=O)c1cccc(F)c1)CC31CN(C(=O)c2cccc(F)c2)C1 was read as CASP6 VEID inh 1, FN deposit inh 15, DENV2 CPE 46* and XiGFP reactiv 0.
Screening CCN(CC)C(=O)c1ccc(/C=C/c2c[nH]c3ccccc23)[n+](C)c1 returned FN deposit inh -17, XiGFP reactiv 0 and CaV13 FRET inh -10.
`COc1cc2c3nnc(-c4ccccc4)c-3cn(Cc3ccccc3F)c2cc1OC` gave FN deposit inh -10, XiGFP reactiv 97* and CaV13 FRET inh -9.
`C[C@@H]1CN([C@H](C)CO)C(=O)c2cccc(NS(=O)(=O)c3cn(C)cn3)c2O[C@@H]1CN(C)S(=O)(=O)c1ccc(Cl)cc1` gave CASP6 VEID inh 1, DENV2 CPE -9 and XiGFP reactiv 0.
COc1ccc2c3c([nH]c2c1)[C@@H](CO)N(C(=O)Nc1ccc(F)cc1)CC31CN(S(=O)(=O)c2cccc(C)c2)C1 was read as CASP6 VEID inh 1, DENV2 CPE 1 and XiGFP reactiv 0.
COc1ccc(/C=C2\SC(=O)N(CC(=O)NCCCn3ccnc3)C2=O)cc1 was read as CASP6 VEID inh 50*, FN deposit inh -1, DENV2 CPE -7, XiGFP reactiv 1 and CaV13 FRET inh -5.
For CCN1C(=NCCN2CCOCC2)N[C@@H](c2ccccc2)C(C(=O)OC)=C1C the results were FN deposit inh 8, DENV2 CPE -4, XiGFP reactiv 1 and CaV13 FRET inh -4.
`CCNC(=O)[C@@H]1[C@@H](CO)[C@@H]2Cn3c(ccc(-c4cccc(OC)c4)c3=O)[C@@H]2N1C(=O)NC(C)C` gave CASP6 VEID inh -2, DENV2 CPE 7 and XiGFP reactiv 0.
Screening CC(C)CC#Cc1ccc2c(c1)O[C@@H](CN(C)Cc1ccccn1)[C@H](C)CN([C@H](C)CO)S2(=O)=O returned CASP6 VEID inh -2, FN deposit inh 2, DENV2 CPE 0 and XiGFP reactiv 0.
For O=C(c1cccc(F)c1)N1CC[C@@H]2[C@H]1c1cc(-c3ccccc3)ccc1N[C@@H]2CO the results were CASP6 VEID inh -4, FN deposit inh -2, DENV2 CPE 46* and XiGFP reactiv 0.
For O=C(C[C@H]1C=C[C@H](NC(=O)C2CCC2)[C@H](CO)O1)NCC1CC1 the results were CASP6 VEID inh -2, FN deposit inh -4, DENV2 CPE -6 and XiGFP reactiv 0.
Screening Cc1ccc2nc(-c3ccc(C#N)cc3)c(Cc3ccccc3C(F)(F)F)n2c1 returned CASP6 VEID inh -3, FN deposit inh 1, DENV2 CPE 63*, XiGFP reactiv 0 and CaV13 FRET inh -8.
S=c1[nH]c2ccc(Cc3ccc4[nH]c(=S)[nH]c4c3)cc2[nH]1 was read as CASP6 VEID inh 1, FN deposit inh 26, DENV2 CPE 16, XiGFP reactiv 0 and CaV13 FRET inh 42*.
Screening COc1ccc(NC(=O)Nc2cccc3c2O[C@@H](CN(C)C(=O)Nc2ccc(F)cc2)[C@H](C)CN([C@H](C)CO)C3=O)cc1 returned CASP6 VEID inh 3, FN deposit inh -9, DENV2 CPE -2 and XiGFP reactiv -1.
`C[C@@H]1CCCCO[C@@H](CN(C)C(=O)Cc2ccccc2)[C@H](C)CN([C@H](C)CO)C(=O)c2cc(NS(=O)(=O)c3cccs3)ccc2O1` gave CASP6 VEID inh 1, DENV2 CPE 61* and XiGFP reactiv 0.
Screening CN(C)C(=O)c1ccc(-c2ccccc2[C@@H]2[C@@H](C#N)N(C(=O)C3CC3)[C@@H]2CO)cc1 returned CASP6 VEID inh 2, FN deposit inh -4, DENV2 CPE 40* and XiGFP reactiv 0.
`COc1ccc(CN2C(=O)C(C)Nc3ncnc(N4CCOCC4)c32)cc1` (stereo not drawn) gave CASP6 VEID inh 1, FN deposit inh -2, DENV2 CPE 9, XiGFP reactiv 0 and CaV13 FRET inh -5.
`COc1ccc(C2NC(c3ccc(OC)cc3OC)C(C)C(=O)C2C)c(OC)c1` (stereo not drawn) gave CASP6 VEID inh 55*, FN deposit inh -10, DENV2 CPE 2, XiGFP reactiv 0 and CaV13 FRET inh 3.
Screening Cc1c(C(=O)OC(C)C)sc(N)c1C(=O)OC(C)C returned CASP6 VEID inh -1, FN deposit inh -1, DENV2 CPE 48*, XiGFP reactiv 0 and CaV13 FRET inh -6.
For C[C@@H]1CCCCO[C@@H](CN(C)CC2CCCCC2)[C@@H](C)CN([C@H](C)CO)C(=O)c2cc(N(C)C)ccc2O1 the results were CASP6 VEID inh 0, DENV2 CPE 48* and XiGFP reactiv 0.
`CC(=O)Nc1ccc2c(c1)CC(=O)N(C)C[C@H](C)[C@@H](CN(C)S(C)(=O)=O)O2` gave FN deposit inh -22 and XiGFP reactiv 0.

Bioassay records from PubChem BioAssay.
